Measured values reported in ChEMBL document CHEMBL4680108, “Ancistrolikokine E, a 5,8'-Coupled Naphthylisoquinoline Alkaloid, Eliminates the Tolerance of Cancer Cells to Nutrition Starvation by Inhibition of the Akt/mTOR/Autophagy Signaling Pathway” (2018).
Active and inactive are the calls of the source. The rule behind the calls is not given here.

Legend:
PANC-1 [1] = assay: Induction of apoptosis in human PANC-1 cells cultured in nutrient-deprived medium assessed as inhibition of Bcl-xl measured after 6 hrs by Western blot analysis; assay type: functional, cell-based; details: dose 2.5-40 µM
Outline: (§1)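 PANC-1 cells in NDM or DMEM exposed to compound at different concentrations for 6 h, then immunoblotted for Bcl-2, Bcl-xL and caspase-3.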

PANC-1 [2] = assay: Induction of apoptosis in human PANC-1 cells cultured in nutrient-deprived medium assessed as inhibition of caspase-3 measured after 6 hrs by Western blot analysis; assay type: functional, cell-based; details: dose 2.5-40 µM; outline: as §1
PANC-1 [3] = assay: Induction of apoptosis in human PANC-1 cells cultured in nutrient-deprived medium assessed as induction of active caspase-3 cleavage at 2.5 to 40 uM measured after 6 hrs by Western blot analysis; assay type: functional, cell-based; details: dose 2.5-40 µM; outline: as §1
PANC-1 [4] = assay: Inhibition of Akt/mTOR signaling pathway in human PANC-1 cells cultured in nutrient-deprived medium assessed as decrease in phosphorylated Akt level at S473 residue measured after 6 hrs by Western blot analysis; assay type: cell-based; details: dose 2.5-40 µM
Outline: (§2)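 Western blot of PANC-1 cells exposed to compound at different concentrations for 6 h in NDM or DMEM. Probed for total and phosphorylated Akt and mTOR and for GβL. Band levels compared with untreated control cells in NDM.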

PANC-1 [5] = assay: Inhibition of Akt/mTOR signaling pathway in human PANC-1 cells cultured in nutrient-deprived medium assessed as decrease in total Akt level measured after 6 hrs by Western blot analysis; assay type: cell-based; details: dose 2.5-40 µM; outline: as §2
PANC-1 [6] = assay: Inhibition of Akt/mTOR signaling pathway in human PANC-1 cells cultured in nutrient-deprived medium assessed as decrease in phosphorylated mTOR level at S2448 residue measured after 6 hrs by Western blot analysis; assay type: cell-based; details: dose 2.5-40 µM; outline: as §2
PANC-1 [7] = assay: Inhibition of Akt/mTOR signaling pathway in human PANC-1 cells cultured in nutrient-deprived medium assessed as decrease in total mTOR level measured after 6 hrs by Western blot analysis; assay type: cell-based; details: dose 2.5-40 µM; outline: as §2
PANC-1 [8] = assay: Inhibition of Akt/mTOR signaling pathway in human PANC-1 cells cultured in nutrient-deprived medium assessed as decrease in GbetaL level measured after 6 hrs by Western blot analysis; assay type: cell-based; details: dose 2.5-40 µM; outline: as §2
PANC-1 [9] = assay: Inhibition of Akt/mTOR signaling pathway in human PANC-1 cells cultured in nutrient-deprived medium assessed as decrease in phosphorylated Akt level at S473 residue at 20 uM measured after 6 hrs by Western blot analysis relative to control; assay type: cell-based; outline: as §2
PANC-1 [10] = assay: Inhibition of Akt/mTOR signaling pathway in human PANC-1 cells cultured in nutrient-deprived medium assessed as decrease in phosphorylated Akt level at S473 residue at 40 uM measured after 6 hrs by Western blot analysis relative to control; assay type: cell-based; outline: as §2
PANC-1 [11] = assay: Inhibition of Akt/mTOR signaling pathway in human PANC-1 cells cultured in nutrient-deprived medium assessed as decrease in total Akt level at 20 uM measured after 6 hrs by Western blot analysis relative to control; assay type: cell-based; outline: as §2
PANC-1 [12] = assay: Inhibition of Akt/mTOR signaling pathway in human PANC-1 cells cultured in nutrient-deprived medium assessed as decrease in total Akt level at 40 uM measured after 6 hrs by Western blot analysis relative to control; assay type: cell-based; outline: as §2
PANC-1 [13] = assay: Inhibition of Akt/mTOR signaling pathway in human PANC-1 cells cultured in nutrient-deprived medium assessed as decrease in phosphorylated mTOR level at S2448 residue at 40 uM measured after 6 hrs by Western blot analysis relative to control; assay type: cell-based; outline: as §2
PANC-1 [14] = assay: Inhibition of Akt/mTOR signaling pathway in human PANC-1 cells cultured in nutrient-deprived medium assessed as decrease in total mTOR level at 40 uM measured after 6 hrs by Western blot analysis relative to control; assay type: cell-based; outline: as §2
PANC-1 [15] = assay: Inhibition of autophagy in human PANC-1 cells cultured in nutrient-deprived medium assessed as inhibition of Beclin-1 expression after 6 hrs by Western blot analysis; assay type: functional, cell-based; details: dose 2.5-40 µM
PANC-1 [16] = assay: Inhibition of autophagy in human PANC-1 cells cultured in nutrient-deprived medium assessed as inhibition of Atg5 expression after 6 hrs by Western blot analysis; assay type: functional, cell-based; details: dose 2.5-40 µM
PANC-1 [17] = assay: Inhibition of autophagy in human PANC-1 cells cultured in nutrient-deprived medium assessed as inhibition of Atg12 expression after 6 hrs by Western blot analysis; assay type: functional, cell-based; details: dose 2.5-40 µM
PANC-1 [18] = assay: Inhibition of autophagy in human PANC-1 cells cultured in nutrient-deprived medium assessed as inhibition of LC3-1 expression after 6 hrs by Western blot analysis; assay type: functional, cell-based; details: dose 2.5-40 µM
PANC-1 [19] = assay: Inhibition of autophagy in human PANC-1 cells cultured in nutrient-deprived medium assessed as inhibition of LC3-2 expression after 6 hrs by Western blot analysis; assay type: functional, cell-based; details: dose 2.5-40 µM
PANC-1 [20] = assay: Inhibition of autophagy in human PANC-1 cells cultured in nutrient-deprived medium assessed as inhibition of LC3-1 expression at 40 uM after 6 hrs in presence of chloroquine by Western blot analysis; assay type: functional, cell-based
PANC-1 [21] = assay: Inhibition of autophagy in human PANC-1 cells cultured in nutrient-deprived medium assessed as inhibition of LC3-2 expression at 40 uM after 6 hrs in presence of chloroquine by Western blot analysis; assay type: functional, cell-based
PANC-1 [22] = assay: Inhibition of autophagy in human PANC-1 cells cultured in nutrient-deprived medium after 6 hrs by MDC-staining based fluorescence microscopy analysis; assay type: functional, cell-based; details: dose 40.0 µM
Outline: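 PANC-1 cells under nutrient starvation given monodansylcadaverine with or without compound for 6 h. Autolysosome fluorescence viewed in fluorescence and phase-contrast modes.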

PANC-1 [23] = assay: Inhibition of autophagy in human PANC-1 cells cultured in nutrient-deprived medium assessed as inhibition of LC3-2 expression at 40 uM after 6 hrs in presence of chloroquine by Western blot analysis relative to control; assay type: functional, cell-based

## COc1cc(OC)c(-c2ccc(O)c3c(OC)cc(C)cc23)c2c1C(C)=N[C@H](C)C2
PANC-1 [1]
  inhibition: Active
PANC-1 [2]
  inhibition: Active
PANC-1 [3]
  Activity: inactive
PANC-1 [4]
  inhibition: Dose-dependent effect
PANC-1 [5]
  inhibition: Dose-dependent effect
PANC-1 [6]
  inhibition: Dose-dependent effect
PANC-1 [7]
  inhibition: Dose-dependent effect
PANC-1 [8]
  inhibition: Dose-dependent effect
PANC-1 [9]
  inhibition: 65%
PANC-1 [10]
  inhibition: 99%
PANC-1 [11]
  inhibition: 48%
PANC-1 [12]
  inhibition: 86%
PANC-1 [13]
  inhibition: 92%
PANC-1 [14]
  inhibition: 100%
PANC-1 [15]
  inhibition: Dose-dependent effect
PANC-1 [16]
  inhibition: Dose-dependent effect
PANC-1 [17]
  inhibition: Dose-dependent effect
PANC-1 [18]
  inhibition: Dose-dependent effect
PANC-1 [19]
  inhibition: Dose-dependent effect
PANC-1 [20]
  inhibition: Active
PANC-1 [21]
  inhibition: Active
PANC-1 [22]
  inhibition: Active
PANC-1 [23]
  inhibition: Active
